Only some compounds are listed: those with a hit (about 4% of all), similar ones and a draw of the others.
Statin myotox sup: suppressors of simvastatin-induced myotoxicity in C2C12 myotubes; rescue of ATP level, % at 7.49 µM; ATP luminescence, 48 h; scaled: DMSO 0, geranylgeraniol control 100; AID 602340; hit rate 0.78% among 330,000;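 active means mean ATP rescue above about 67%, or every replicate alone reaching that limit, limit read from the data, passing the limit was not always enough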;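 further: myotubes were challenged with 10 µM simvastatin during compound exposure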
SIRT5 inh: inhibitors of human sirtuin-5 desuccinylase. Purified SirT5, succinyl-peptide AMC, trypsin-coupled fluorescence. inhibition, % at 15 µM. hit rate 1.1% among 330,000; in the data active means inhibition above about 15%
Target sequence (Q9NXA8 whole entry, looked up): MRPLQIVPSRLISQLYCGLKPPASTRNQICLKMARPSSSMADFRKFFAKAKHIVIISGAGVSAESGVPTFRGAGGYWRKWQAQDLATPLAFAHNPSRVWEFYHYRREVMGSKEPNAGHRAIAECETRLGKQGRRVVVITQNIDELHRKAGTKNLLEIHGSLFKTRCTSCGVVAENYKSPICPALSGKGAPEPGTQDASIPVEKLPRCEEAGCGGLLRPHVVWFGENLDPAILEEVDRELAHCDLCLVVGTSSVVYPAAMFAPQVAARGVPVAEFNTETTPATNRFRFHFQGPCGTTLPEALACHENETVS
FGF22 binding: binders of recombinant human FGF22 by thermal shift; AID 651658; hit rate 1.5% among 340,000; SYPRO orange fluorescence; percent of sucrose octasulfate shift, DMSO zero; activity (Tm shift, normalised), % at 9.99 µM; Q9HCT0;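 active means mean Tm shift, scaled 0 neutral to 100 positive control, at about 1.3% or above, every replicate too, limit read from the data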
Target sequence (Q9HCT0 whole entry, looked up): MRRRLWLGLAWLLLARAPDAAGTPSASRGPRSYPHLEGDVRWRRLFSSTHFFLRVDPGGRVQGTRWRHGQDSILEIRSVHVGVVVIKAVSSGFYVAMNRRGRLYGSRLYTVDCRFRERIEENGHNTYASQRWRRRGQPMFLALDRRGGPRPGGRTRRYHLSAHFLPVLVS
E-selectin induc: induces E-selectin expression in human endothelial cells; HUVEC E-selectin immunofluorescence imaging; normalized: neutral wells 0, TNF-alpha wells 100; activation, % at 7.58 µM; hit rate 0.37% among 260,000; AID 686992; P16581;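 active means mean E-selectin-positive cell signal at least 10% of the positive control, reached in at least 60% of replicates, without over 20% cell loss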
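assay system = HUVEC, human umbilical vein endothelial cells | input = 3,000 HUVEC seeded per well | medium = EGM-2 growth medium on 0.1% gelatin-coated wells | dosing = one compound dose added by pin transfer | signal = immunofluorescence imaging | read-out basis = % PE-positive cells | control set = TNF-alpha, DMSO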
FN deposition inh: fibronectin deposition inhibition; AID 743247; AH1F fibroblasts, Alexa488-fibronectin deposition fluorescence, overnight; inhibition, % at 12.6 µM; hit rate 0.086% among 350,000;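 active means mean inhibition across replicates of 30% or more, regardless of how many single replicates reach that level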;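 further: positive control wells lacked labelled fibronectin entirely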
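Material – AH1F fibroblast monolayer, labelled fibronectin deposition · Reagent – labelled fibronectin 24 nM · Timing – 1 h adhesion, overnight exposure · Measured by – fluorescence at 485 nm excitation, 525 nm emission · Read-out – inhibition of fibronectin deposition signal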
Ecoli rRNA inh: inhibitors of bacterial rRNA selective over humanized ribosomes. E. coli WT GFP vs humanized-ribosome RFP mutants, fluorescence, 24 h; active compounds read low; DMSO median 0, no signal -100. GFP signal change (wild-type ribosome), % (no concentration beside the values). hit rate 1.6% among 350,000. AID 720706;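 active means significant combined selectivity score with lowered wild-type GFP, culture density cut under 30%, mutant RFP and density less affected; inactive means any of these conditions unmet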
* hit, by the source's call; nt = no result given.

SMILES	Statin myotox sup	SIRT5 inh	FGF22 binding	E-selectin induc	FN deposition inh	Ecoli rRNA inh
CS(=O)(=O)N(CC(=O)N1CCN(Cc2ccccc2)CC1)c1ccc(F)cc1	8.0	-2.0	-0.1	-0.2	-7.1	4.0
O=C(CSCc1ccc(Cl)cc1)N/N=C/c1ccccc1	114.4*	nt	nt	nt	-8.4	nt
C[C@H](CO)N1C[C@H](C)[C@@H](CN(C)C(=O)Cc2ccccc2)Oc2cc(C#Cc3ccccc3F)ccc2S1(=O)=O	-35.3	12.8	0.0	-0.2	nt	-4.1
CCn1ncc(Br)c1C(=O)Nc1cc(C(=O)OC)ccc1C(=O)OC	122.8*	nt	nt	nt	nt	nt
COc1ccc(N=C2NC(=O)/C(=C\C=C\c3ccccc3)S2)cc1	7.1	-0.5	43.6*	-0.1	13.3	nt
CO[C@H]1CN(C)C(=O)c2cc(NC(=O)Nc3ccccc3)ccc2OC[C@@H](C)N(C(=O)CC2CC2)C[C@@H]1C	-1.1	3.2	0.1	-0.2	-7.7	-1.0
O=C(CCNS(=O)(=O)c1ccc(Cl)cc1)OCC(=O)N1CCN(C(=O)c2ccco2)CC1	nt	-2.0	13.1*	2.9	0.5	8.9
COc1cccc(Cn2c(=O)sc3ccccc3c2=O)c1	nt	-2.5	43.3*	nt	1.4	-24.2
Cc1cc(C)c(S(=O)(=O)Nc2ccc(Cl)cn2)c(C)c1	25.0	-4.3	0.0	-0.5	-4.4	-31.1*
COC(=O)c1c(-c2ccccc2)noc1C	nt	nt	0.1	2.8	3.2	11.4
O=C(Nc1ccc(Cl)cn1)c1ccccc1[N+](=O)[O-]	-9.3	-0.5	43.1*	nt	12.5	-5.4
CN(C)CC(=O)Nc1ccc2c(c1)[C@@H]1C[C@H](CC(=O)N3CCN(C)CC3)O[C@@H](CO)[C@@H]1O2	5.3	3.7	-0.1	-0.2	-1.1	3.5
Cc1cn(C2OC(COC(=O)c3ccccc3)C(O)C2Cl)c(=O)[nH]c1=O (centres undefined)	-4.6	0.5	43.0*	0.1	7.0	4.3
C[C@@H]1CCCCO[C@H](CN(C)Cc2ccncc2)[C@H](C)CN([C@@H](C)CO)C(=O)c2cc(NC(=O)Nc3ccc4c(c3)OCO4)ccc2O1	nt	1.4	0.4	-0.2	nt	-6.1
Cc1ccc(/C=C/C(=O)O)cc1S(=O)(=O)N1CCc2ccccc21	3.1	-0.4	-0.1	-0.4	0.5	-32.4*
CO[C@@H]1CN(C)C(=O)c2cc(NC(C)=O)ccc2OC[C@@H](C)N(CCC(F)(F)F)C[C@@H]1C	-12.3	-1.6	-0.2	-0.2	2.1	0.1
C[C@@H]1CN([C@H](C)CO)C(=O)c2cccc(NC(=O)Nc3ccc(C(F)(F)F)cc3)c2O[C@@H]1CN(C)Cc1ccc(-c2ccccc2)cc1	-29.9	102.7*	-0.8	-0.2	nt	4.1
Fc1ccccc1CSc1ncnc2c1oc1ccccc12	1.6	nt	nt	nt	-6.7	nt
Cc1ccc(C(=O)Nc2sc3c(c2C(=O)O)CCCCC3)o1	-38.6	nt	nt	nt	nt	nt
O=C(/C=C/c1ccccc1)N(Cc1ccc(Cl)cc1)C1CCS(=O)(=O)C1 (centres undefined)	23.4	3.5	0.1	-0.1	4.4	-22.1*
Cc1cc(C)c(Cn2c(=O)n(CCCC(=O)NCc3ccco3)c(=O)c3sccc32)c(C)c1	-28.2	nt	nt	nt	33.8*	nt
C[C@@H]1CN([C@@H](C)CO)C(=O)c2cc(-c3ccccc3)cnc2O[C@H]1CN(C)C(=O)Cc1cccnc1	-16.9	0.2	-0.1	0.0	-3.9	-2.2
O=C(CSc1nc2ccc([N+](=O)[O-])cc2[nH]1)NCCc1ccccc1	17.5	-1.1	0.1	nt	nt	-27.5*
CC(C)c1ccc(/C=N/Nc2ccc(C(=O)O)cc2)cc1	nt	2.7	44.1*	nt	2.2	-3.2
CC(C)[C@H](NC(=O)[C@H](CCCN=C(N)N)NC(=O)NC(Cc1ccccc1)C(=O)O)C(=O)NC(C=O)CCCN=C(N)N (some centres undefined)	-2.3	46.4*	0.0	1.3	-4.2	nt
SMILES	Statin myotox sup	SIRT5 inh	FGF22 binding	E-selectin induc	FN deposition inh	Ecoli rRNA inh
COc1ccc(CC(=O)NCc2ccccc2)cc1OC	2.2	0.5	0.1	nt	-4.4	13.2
Cc1ccc(C)c(NC(=O)CSc2nnc(C3CCCCC3)o2)c1	71.4*	nt	-0.3	0.7	9.2	4.2
CC(=O)N1C(=O)N(C(C)=O)C2C1N(C)C(=O)N2C(C)=O (centres undefined)	-2.8	-1.2	43.3*	-0.3	5.2	17.4
COc1cc(/C=N/NC(=O)CCn2nnc3ccccc32)ccc1O	nt	-0.8	0.3	nt	-3.9	12.1
COc1ccc(-c2cc(C(=O)OCC(=O)N(C)C)c3ccccc3n2)cc1	-5.1	nt	nt	nt	-13.1	nt
CCc1ccc(OCC(=O)O/N=C(\N)c2ccccn2)cc1	nt	1.2	-0.1	3.4	-0.2	-22.4*
Cc1[nH]c(=O)c(C(=O)/C=C/c2ccccc2F)c2c1CCCC2	nt	2.4	0.0	nt	nt	-18.4*
COC(=O)C[C@@H]1CC[C@@H]2[C@@H](COc3ccc(NC(=O)Nc4c(C)noc4C)cc3C(=O)N2C)O1	2.9	-2.2	0.1	0.0	-2.4	4.3
CC(=O)Nc1ccc(SCC(=O)N2CCN(S(=O)(=O)c3ccccc3)CC2)cc1	0.4	-2.5	-0.1	0.1	-2.5	2.4
Cc1ccc(S(=O)(=O)Nc2ccc3c(c2)C(=O)N([C@H](C)CO)C[C@H](C)[C@@H](CN(C)CC2CCCCC2)OCCCC[C@H](C)O3)cc1	nt	3.0	0.0	0.4	nt	1.5
CCC(=O)N1N=C(c2ccc(Cl)cc2)CC1c1ccco1 (centres undefined)	8.5	-2.2	-0.2	1.0	0.3	-27.9*
Cc1cccc(OCC(=O)NCC(c2cccs2)N2CCOCC2)c1 (centres undefined)	4.3	-4.1	-0.7	4.4	-10.1	-1.8
CCOCc1cc(C2NC(=O)NC(C)=C2C(=O)OCC)ccc1OC (centres undefined)	8.9	nt	nt	nt	nt	nt
O=C(Nc1ccc2c(c1)[C@@H]1C[C@H](CC(=O)N3CCc4ccccc4C3)O[C@@H](CO)[C@@H]1O2)NC1CCCC1	7.1	-5.7	0.1	-0.4	nt	-8.0
CCC1(c2ccc(F)cc2)NC(=O)N(CC(=O)Nc2cc(S(=O)(=O)N(C)C)ccc2Cl)C1=O (centres undefined)	nt	-4.1	43.8*	nt	-7.6	-12.1
N#CCc1c(C#N)c(N)nc(Nc2ccccc2)c1C#N	16.0	17.3*	0.4	-0.1	5.0	-3.8
CN1[C@@H]2c3ccc(-c4cccc(F)c4)c(=O)n3C[C@@H]2[C@@H](CO)[C@@H]1C(=O)NC1CCCC1	nt	-2.2	nt	-0.2	nt	-0.1

Bioassay records deposited in PubChem by Broad Institute.
